Test results as given in PMC10405225 (Cancer chemotherapy and pharmacology, 2022).

Assays:
PEER T-ALL cells = assay: Cell cytotoxicity assay; format: cell-based; conditions: Homo sapiens, 48 h
In short: (§1)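 Human T-ALL lines grown in RPMI with 10% or 20% FBS at 37°C, 5% CO2. Plated 2×10^3–2×10^4 cells/well depending on doubling time, in quadruplicate. Test compound added from DMSO (≥1:1000 into medium) at varying concentrations; DMSO vehicle control. Exposure 48 h, then CCK-8 for 4 h at 37°C and A450 read. % survival derived; ≥3 independent experiments, mean ± SE.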

SUP-T1 T-ALL cells = assay: Cell cytotoxicity assay; format: cell-based, Human
In short: as §1

[1] = system: T-ALL cell lines other than SUP-T1; assay: Cell cytotoxicity assay; format: cell-based; conditions: Homo sapiens, SUP-T1, 48 h
In short: as §1

BCL-XL = BCL-XL (Homo sapiens, UniProt Q07817); assay: BCL-XL degradation by western blot densitometry in SUP-T1 cells; format: cell-based; conditions: read-out: DC50 (concentration that degraded 50% of BCL-XL protein), 24 hrs of DT2216, western blot densitometry
Chain of BCL-XL (Q07817 whole entry): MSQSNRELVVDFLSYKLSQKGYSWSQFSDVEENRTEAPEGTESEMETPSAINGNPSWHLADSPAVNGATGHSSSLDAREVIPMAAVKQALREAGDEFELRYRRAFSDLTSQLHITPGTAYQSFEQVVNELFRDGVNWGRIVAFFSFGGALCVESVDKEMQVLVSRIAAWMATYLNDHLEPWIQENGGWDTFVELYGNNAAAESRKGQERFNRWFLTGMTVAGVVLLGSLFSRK

BCL-2 or MCL-1 = format: cell-based, Human
In short: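 T-ALL cells were lysed before and after test-compound exposure. Western blots of 10 µg lysate were probed for BCL-2 and MCL-1, with β-actin as loading control. Band intensities were measured by densitometry and normalized to β-actin. Each blot was done twice with distinct protein preparations.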

[2] = intratumoral, T-ALL xenograft in immunodeficient mice ref 8; cited from earlier work

DC50 (BCL-XL): 131 nM
Structure (SMILES): Cc1ncsc1-c1ccc([C@H](C)NC(=O)[C@@H]2C[C@@H](O)CN2C(=O)[C@@H](NC(=O)CCCCCC(=O)N2CCN(CC[C@H](CSc3ccccc3)Nc3ccc(S(=O)(=O)NC(=O)c4ccc(N5CCN(CC6=C(c7ccc(Cl)cc7)CCC(C)(C)C6)CC5)cc4)cc3S(=O)(=O)C(F)(F)F)CC2)C(C)(C)C)cc1 [DT2216]
IC50 (PEER T-ALL cells): 305 nM | IC50 (SUP-T1 T-ALL cells; 48 hrs): 1490 nM | IC50 (SUP-T1 T-ALL cells; Homo sapiens, SUP-T1, 48 h): > 800 nM | IC50 [1]: < 800 nM | Induction of BCL-2 or MCL-1 expression by DT2216 (BCL-2 or MCL-1; any of the 13 T-ALL cell lines): not induced | Change in BCL-2 or MCL-1 protein levels after exposure to DT2216 (BCL-2 or MCL-1; resistant SUP-T1 cells): no change | DT2216 level achieved within a T-ALL xenografted tumor in vivo [2]: 800 nM
